Measured values taken from publication PMC4055946 (Nuclear medicine and biology, 2014).

Columns and labels:
[1] = Rat whole body biodistribution of radioactivity after intravenous injection; format: in vivo; conditions: female CD rats, i.v., N = 3; for Tissue biodistribution, Bone, avg: femur in its entirety
Summary of the method: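 Female CD rats (N = 6) under light isoflurane got carbon-11 labeled test compound (1.85-4.44 MBq in 5% ethanol/saline) by tail vein. At 5 and 40 min, groups of 3 were anesthetized and killed by decapitation, and tissues were removed. Samples were weighed and counted for carbon-11, and uptake was expressed as % injected dose/g.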

[2] = molecular target: T1, cathepsin K (Rattus norvegicus, UniProt O35186); assay: MicroPET imaging of bone uptake and blocking in rat; conditions: for radioactivity in actively growing bone regions relative to non-target regions such as muscle: normal rat, microPET, 0-60 min, i.v.
T1 sequence (O35186 115-329): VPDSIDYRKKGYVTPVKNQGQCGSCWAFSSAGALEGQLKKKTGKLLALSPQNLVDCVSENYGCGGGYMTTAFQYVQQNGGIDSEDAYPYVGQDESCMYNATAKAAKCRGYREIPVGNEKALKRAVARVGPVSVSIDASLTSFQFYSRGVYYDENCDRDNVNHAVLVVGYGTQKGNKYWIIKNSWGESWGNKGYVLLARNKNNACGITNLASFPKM

With `[11CH3]Oc1ccc(CCNC(=O)c2cnc(C#N)nc2NC2CCCCC2)cc1` [[^11C]1, 2-cyano-4-(cyclohexylamino)-N-(4-[^11C]methoxyphenethyl)-pyrimidine-5-carboxamide] the “Tissue biodistribution, Adrenal, avg” value ([1]; 5 min) was 3.57 % injected dose/g, the “Tissue biodistribution, Blood, avg” value ([1]; 5 min) was 0.24 % injected dose/g and the “Tissue biodistribution, Brain, avg” value ([1]; 5 min) was 0.43 % injected dose/g. The “Tissue biodistribution, Heart, avg” value ([1]; 5 min) was 1.23 % injected dose/g, the “Tissue biodistribution, Kidney, avg” value ([1]; 5 min) was 2.03 % injected dose/g and the “Tissue biodistribution, Liver, avg” value ([1]; 5 min) was 3.02 % injected dose/g. The “Tissue biodistribution, Lung, avg” value ([1]; 5 min) was 0.68 % injected dose/g, the “Tissue biodistribution, Muscle, avg” value ([1]; 5 min) was 0.11 % injected dose/g and the “Tissue biodistribution, Pancreas, avg” value ([1]; 5 min) was 1.68 % injected dose/g. The “Tissue biodistribution, Spleen, avg” value ([1]; 5 min) was 1.03 % injected dose/g, the “Tissue biodistribution, Bone, avg” value ([1]; 5 min) was 0.26 % injected dose/g and the “Tissue biodistribution, Adrenal, avg” value ([1]; 40 min) was 0.51 % injected dose/g. For the same molecule, the “Tissue biodistribution, Blood, avg” value ([1]; 40 min) was 0.11 % injected dose/g, the “Tissue biodistribution, Brain, avg” value ([1]; 40 min) was 0.11 % injected dose/g and the “Tissue biodistribution, Heart, avg” value ([1]; 40 min) was 0.19 % injected dose/g. The “Tissue biodistribution, Kidney, avg” value ([1]; 40 min) was 0.41 % injected dose/g, the “Tissue biodistribution, Liver, avg” value ([1]; 40 min) was 0.68 % injected dose/g and the “Tissue biodistribution, Lung, avg” value ([1]; 40 min) was 0.16 % injected dose/g. The “Tissue biodistribution, Muscle, avg” value ([1]; 40 min) was 0.11 % injected dose/g, the “Tissue biodistribution, Pancreas, avg” value ([1]; 40 min) was 0.56 % injected dose/g and the “Tissue biodistribution, Spleen, avg” value ([1]; 40 min) was 0.22 % injected dose/g. The “Tissue biodistribution, Bone, avg” value ([1]; 40 min) was 0.14 % injected dose/g and the “radioactivity in actively growing bone regions relative to non-target regions such as muscle” value [2] was 2 to 3 times.

With `CC(C)(C)CNc1nc(C#N)ncc1C(=O)NCCc1ccc(O[11CH3])cc1` [[^11C]2, 2-cyano-N-(4-[^11C]methoxyphenethyl)-4-(neopentylamino)pyrimidine-5-carboxamide] the “radioactivity in actively growing bone regions relative to non-target regions such as muscle” value [2] was 2 to 3 times and the “bone uptake of radioactivity after blocking dose of unlabeled ligand” value ([2]; rat microPET, 2 mg/kg unlabeled 2 ten minutes prior to the radioligand) was “reduction of bone uptake of radioactivity to essentially levels equivalent to background in non-target tissues”.
